Screening data: PubChem, Johns Hopkins Ion Channel Center
Compounds with a hit are over-represented: about 3.5% of the library has one in this group of screens.
MrgX1 PAM – human MrgX1 positive allosteric modulation, primary screen; MrgX1-HEK293, Fluo-4 calcium flux, FDSS; stronger effect = higher value; B-score at 10 µM; actives 0.63% (n = 310,000);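 active = plate-corrected calcium response at least 3 library SD above typical, normal starting fluorescence, not activating the receptor alone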;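 note: compound read alongside a low EC10 to EC30 dose of BAM8-22 agonist; peak minus trough fluorescence over baseline measured at the second addition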
Target sequence (Q96LB2 whole entry, looked up): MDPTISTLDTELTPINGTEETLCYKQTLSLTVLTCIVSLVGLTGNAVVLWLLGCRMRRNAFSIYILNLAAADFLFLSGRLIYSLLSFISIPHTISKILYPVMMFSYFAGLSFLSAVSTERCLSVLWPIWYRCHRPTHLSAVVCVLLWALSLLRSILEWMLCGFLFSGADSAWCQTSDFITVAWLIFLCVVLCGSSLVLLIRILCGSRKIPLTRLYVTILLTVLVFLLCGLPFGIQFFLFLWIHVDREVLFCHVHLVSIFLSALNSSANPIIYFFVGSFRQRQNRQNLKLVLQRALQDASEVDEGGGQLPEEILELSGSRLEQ
MrgX1 antagonist – blocks BAM8-22 activation of human MrgX1 receptor; Q96LB2; MRGX1-HEK293 calcium flux, Fluo-4, BAM8-22 antagonism; stronger effect = lower value; B-score at 10 µM; actives 1.3% (n = 310,000); AID 588676;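 active = calcium-response B-score plate-corrected more than 3 library SD below zero, starting fluorescence within 5 deviations, no agonist response on first addition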;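 note: peak minus trough fluorescence over baseline after final BAM8-22 challenge near maximal dose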
RGS4 pot – RGS4 potentiation or activation; HEK293 M3R/inducible RGS4, carbachol calcium flux Fluo4; stronger effect = lower value; B-score at 10 µM; actives 0.92% (n = 310,000); AID 463111;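 active = B-score of the integrated calcium signal more than 4 SD below the library mean, with starting fluorescence not abnormally high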;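 note: negative B-score means reduced calcium response which marks RGS4 activation or potentiation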
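Assay system: HEK293 FlpIn-TREx cells, stable M3R, doxycycline-inducible RGS4 / Probe or stimulus: carbachol, ECmax concentration / Times: overnight RGS4 induction, 30 min dye load 37 °C, 20 min compound RT / Signal: kinetic calcium fluorescence imaging with Fluo4-AM dye, 2 µM / Measure: Agonist-evoked peak-minus-minimum fluorescence over baseline, integrated ratio, B score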
MrgX1 agonist – agonists of human MrgX1 receptor; MrgX1-HEK293 cells, Fluo-4 calcium fluorescence, agonist mode; stronger effect = higher value; actives 0.44% (n = 310,000); AID 588627; B-score at 10 µM;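 active = calcium response B-score plate-corrected fluorescence ratio at least 3 library SD, with starting fluorescence B-score inside 5 SD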
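Test system: HEK293 cells stably expressing human MrgX1 receptor; amount: 15,000 cells per well; doses: compound delivered in addition one of three; times: overnight plating before 1 h dye loading; detection: Fluo-4 NW calcium-flux fluorescence, kinetic read; read-out basis: B-scored fluorescence response ratio; controls: positive and negative controls per plate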
RGS4 block – inhibitors of human RGS4; P49798; HEK293 M3R/RGS4 inducible, Fluo-4 calcium flux; stronger effect = higher value; triggered by carbachol at its EC20; B-score at 10 µM; actives 0.45% (n = 310,000); AID 463165;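 active = B-score, a plate-corrected calcium signal, over three deviations above library mean, with baseline fluorescence within five deviations of library mean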;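 note: RGS4 expression induced by doxycycline in cells with stable M3 receptor; B-score is computed from the integrated fluorescence ratio over baseline after carbachol; higher B-score means a larger calcium signal and so more RGS4 inhibition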
Target sequence (P49798 whole entry, looked up): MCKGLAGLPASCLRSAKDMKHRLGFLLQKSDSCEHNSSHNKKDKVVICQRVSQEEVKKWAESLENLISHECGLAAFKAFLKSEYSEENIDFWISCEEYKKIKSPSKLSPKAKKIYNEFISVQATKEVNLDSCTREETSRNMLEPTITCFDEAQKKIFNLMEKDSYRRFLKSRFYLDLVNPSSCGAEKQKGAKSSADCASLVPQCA
RGS4 block valid – RGS4 inhibitor validation; shares compounds with RGS4 block; HEK293 M3R/RGS4, carbachol calcium Fluo-4 fluorescence; carbachol added at its EC20; 0 = buffer wells, 100 = carbachol control; calcium response, % at 10 µM; actives 65% (n = 1,700); AID 492999;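 active = duplicate-averaged calcium response above the buffer-only control mean plus 5 SD of those controls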;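 note: integrated fluorescence ratio F max minus min over baseline F0; higher response in RGS4-induced cells means RGS4 inhibition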
M3R Ca ctr – checks RGS4 inhibitor effects in non-induced HEK293 M3R cells; actives 20% (n = 1,900); shares compounds with RGS4 block; activity (percent), % at 10 µM; carbachol calcium Fluo-4; submaximal (EC20) carbachol stimulus; buffer wells 0%, carbachol control wells 100%; call rule not given here;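 note: RGS4 induction absent so cells express M3R without RGS4; higher means more calcium signal and flags a non-specific hit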
RGS4 inh ctr2 – second counter-screen for RGS4 inhibitors: non-induced cells without carbachol. shares compounds with RGS4 block. HEK293 M3R/RGS4 non-induced, Fluo-4 calcium, no carbachol; normalised: buffer wells 0%, carbachol wells 100%. calcium response (agonist-mode artifact), % at 10 µM. actives 22% (n = 1,900);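 active = duplicate-averaged calcium rise in uninduced cells above buffer wells' mean plus 5 SD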
A number is an active result.

What do the screens show for `O=c1c(O)c(-c2ccc(O)c(O)c2)oc2cc(O)cc(O)c12`?
MrgX1 PAM: 8.79; MrgX1 antagonist: inactive; RGS4 pot: inactive; MrgX1 agonist: inactive; RGS4 block: 5; RGS4 block valid: 33.5%; M3R Ca ctr: 40.0%; RGS4 inh ctr2: inactive

How did O=C1NC(c2cccs2)C(C(=O)c2ccccc2)C(O)(C(F)(F)F)N1 (stereo unspecified) do in these assays?
MrgX1 PAM: inactive; MrgX1 antagonist: inactive; RGS4 pot: inactive; MrgX1 agonist: inactive; RGS4 block: inactive

How did CCOc1ccc2cc(/C=C/C(=O)c3ccco3)c(Cl)nc2c1 do in these assays?
MrgX1 PAM: inactive; MrgX1 antagonist: inactive; RGS4 pot: inactive; MrgX1 agonist: inactive; RGS4 block: inactive; RGS4 block valid: inactive; M3R Ca ctr: inactive; RGS4 inh ctr2: 40%

Results for COc1cc(/C=C/C(=O)c2ccc(C)cc2)ccc1OCC#N ?
MrgX1 PAM: inactive; MrgX1 antagonist: inactive; RGS4 pot: inactive; MrgX1 agonist: inactive; RGS4 block: inactive; RGS4 block valid: inactive; M3R Ca ctr: 32%; RGS4 inh ctr2: inactive

How did Oc1ccc(C23CC4CC(CC(C4)C2)C3)cc1O do in these assays?
MrgX1 PAM: inactive; MrgX1 antagonist: inactive; RGS4 pot: inactive; MrgX1 agonist: inactive; RGS4 block: 21.6; RGS4 block valid: 16.0%; M3R Ca ctr: 52.0%; RGS4 inh ctr2: 15.0%

What do the screens show for `CCOc1ccc(CNC(=O)CN2C(=O)C(c3ccccc3)Oc3cccnc32)cc1` (stereo unspecified)?
MrgX1 PAM: inactive; MrgX1 antagonist: inactive; RGS4 pot: inactive; MrgX1 agonist: inactive; RGS4 block: inactive

What do the screens show for `CCOc1cc(C2C3=C(CC(C)(C)CC3=O)N(C)C3=C2C(=O)CC(C)(C)C3)ccc1O`?
MrgX1 PAM: inactive; MrgX1 antagonist: inactive; RGS4 pot: inactive; MrgX1 agonist: inactive; RGS4 block: inactive

What do the screens show for `CC(=O)Nc1cc(Cl)c(N=Cc2ccc(O)cc2O)cc1Cl`?
MrgX1 PAM: inactive; MrgX1 antagonist: inactive; RGS4 pot: inactive; MrgX1 agonist: inactive; RGS4 block: 8.1; RGS4 block valid: 16%; M3R Ca ctr: 29%; RGS4 inh ctr2: inactive

How did CCCOc1ccc(C(=O)CCNC(Cc2c[nH]c3ccccc23)C(=O)O)cc1 (stereo unspecified) do in these assays?
MrgX1 PAM: inactive; MrgX1 antagonist: inactive; RGS4 pot: inactive; MrgX1 agonist: inactive; RGS4 block: 6.7; RGS4 block valid: 10%; M3R Ca ctr: 46%; RGS4 inh ctr2: 27%

How did O=C(Cc1ccccc1)Nc1cccc(N2C(=O)C=CC2=O)c1 do in these assays?
MrgX1 PAM: inactive; MrgX1 antagonist: inactive; RGS4 pot: inactive; MrgX1 agonist: inactive; RGS4 block: 7.5; RGS4 block valid: 12%; M3R Ca ctr: inactive; RGS4 inh ctr2: 42%

What do the screens show for `COc1ccc(C2(c3ccc(O)cc3O)CC(c3ccccc3Cl)NC(=S)N2)cc1` (stereo unspecified)?
MrgX1 PAM: inactive; MrgX1 antagonist: inactive; RGS4 pot: inactive; MrgX1 agonist: inactive; RGS4 block: 10; RGS4 block valid: 36%; M3R Ca ctr: inactive; RGS4 inh ctr2: inactive

Results for N#CC(C#N)=Cc1ccc(OCC(=O)N2CCOCC2)cc1 ?
MrgX1 PAM: inactive; MrgX1 antagonist: inactive; RGS4 pot: inactive; MrgX1 agonist: inactive; RGS4 block: inactive

Results for CCCN(C(=O)c1ccco1)c1nnc(-c2cccc(C)c2)s1 ?
MrgX1 PAM: inactive; MrgX1 antagonist: inactive; RGS4 pot: inactive; MrgX1 agonist: inactive; RGS4 block: inactive

What do the screens show for `O=C(O)COc1ccc(/C=C/C(=O)c2ccc3ccccc3c2)cc1`?
MrgX1 PAM: inactive; MrgX1 antagonist: inactive; RGS4 pot: inactive; MrgX1 agonist: inactive; RGS4 block: 4.8; RGS4 block valid: inactive; M3R Ca ctr: inactive; RGS4 inh ctr2: inactive

How did Cc1cc(-c2cccs2)n[nH]1 do in these assays?
MrgX1 PAM: inactive; MrgX1 antagonist: inactive; RGS4 pot: inactive; MrgX1 agonist: inactive; RGS4 block: inactive

What do the screens show for `c1ccc(Nc2nc(N3CCCCC3)nc(N3CCCCC3)n2)cc1`?
MrgX1 PAM: inactive; MrgX1 antagonist: inactive; RGS4 pot: inactive; MrgX1 agonist: inactive; RGS4 block: 5.2; RGS4 block valid: 26%; M3R Ca ctr: inactive; RGS4 inh ctr2: inactive

How did NC(=O)CC(NC(=O)Cc1ccc(Br)cc1)c1ccc(NC2CCCCCC2)c([N+](=O)[O-])c1 (stereo unspecified) do in these assays?
MrgX1 PAM: inactive; MrgX1 antagonist: inactive; RGS4 pot: inactive; MrgX1 agonist: inactive; RGS4 block: inactive; RGS4 block valid: inactive; M3R Ca ctr: inactive; RGS4 inh ctr2: inactive

What do the screens show for `Cc1ccc(S(=O)(=O)/N=S(\C)CC2CC2(Cl)Cl)cc1` (stereo unspecified)?
MrgX1 PAM: inactive; MrgX1 antagonist: inactive; RGS4 pot: inactive; MrgX1 agonist: inactive; RGS4 block: inactive

Results for COc1cc(/C=C2/C(=O)NN(c3ccccc3)C2=O)cc(Br)c1O ?
MrgX1 PAM: inactive; MrgX1 antagonist: inactive; RGS4 pot: inactive; MrgX1 agonist: 31; RGS4 block: 5.7; RGS4 block valid: 5.5%; M3R Ca ctr: inactive; RGS4 inh ctr2: inactive

Results for C/C(=N/Nc1ccc([N+](=O)[O-])cc1)c1ccc(C)cc1C ?
MrgX1 PAM: inactive; MrgX1 antagonist: inactive; RGS4 pot: inactive; MrgX1 agonist: inactive; RGS4 block: inactive

How did O=C(CN(Cc1ccco1)C(=O)CNS(=O)(=O)c1ccc(F)cc1)NCc1ccccc1 do in these assays?
MrgX1 PAM: inactive; MrgX1 antagonist: inactive; RGS4 pot: inactive; MrgX1 agonist: inactive; RGS4 block: inactive

What do the screens show for `O=C(Nc1cc(C(F)(F)F)ccc1Cl)c1ccncc1`?
MrgX1 PAM: inactive; MrgX1 antagonist: inactive; RGS4 pot: inactive; MrgX1 agonist: inactive; RGS4 block: inactive

How did Cc1ccc(C(=O)C2C(c3ccc(-c4ccccc4[N+](=O)[O-])o3)NC(=O)NC2(O)C(F)(F)F)cc1 (stereo unspecified) do in these assays?
MrgX1 PAM: inactive; MrgX1 antagonist: inactive; RGS4 pot: inactive; MrgX1 agonist: inactive; RGS4 block: inactive; M3R Ca ctr: inactive; RGS4 inh ctr2: inactive

How did Cc1ccc(C(C[N+](=O)[O-])Sc2ccc(N)cc2)cc1 (stereo unspecified) do in these assays?
MrgX1 PAM: inactive; MrgX1 antagonist: inactive; RGS4 pot: inactive; MrgX1 agonist: 33; RGS4 block: 14; RGS4 block valid: 28%; M3R Ca ctr: inactive; RGS4 inh ctr2: inactive

Results for COc1ccccc1CC(NC(C)=O)C(=O)NC1CCN(S(=O)(=O)c2ccc(NC(C)=O)cc2)CC1 (stereo unspecified) ?
MrgX1 PAM: inactive; MrgX1 antagonist: inactive; RGS4 pot: inactive; MrgX1 agonist: inactive; RGS4 block: inactive; RGS4 block valid: inactive; M3R Ca ctr: inactive; RGS4 inh ctr2: inactive
